Measured values reported in ChEMBL document CHEMBL3399929 (Bioorg Med Chem, 2015).
pIC50: −log10 of the molar value. Values after ≈ are worked out from the molar mass of the structure shown. Active and inactive are the calls of the source. The rule behind the calls is not given here.

What was measured:
[1] = Inhibition of Mycobacterium smegmatis TMC 607 ATP synthase incubated for 10 mins prior to NADH addition measured after 1 hr by luminescence assay; set-up: species or system Mycolicibacterium smegmatis; settings: for pIC50: read-out: IC50
[2] = test system: Mycobacterium tuberculosis; test: Antimycobacterial activity against Mycobacterium tuberculosis H37Rv after 4 weeks by agar dilution assay; assay type: functional; settings: for MIC: Mycobacterium tuberculosis, H37Rv, 672 h, read-out: MIC100
Summary of the method: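 Agar dilution method. DMSO stocks (5 mg/mL) were serially diluted in DMSO, and 0.1 mL of each was mixed into 1.9 mL Middlebrook 7H10 agar with OADC and set as slants. Each tube received about 10^5 bacilli from a 3-week Lowenstein–Jensen culture suspended in saline with 0.05% Tween-80. Tubes were incubated at 37 °C for 4 weeks. MIC was the lowest concentration with no visible growth.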

[3] = test system: Mycobacterium tuberculosis; test: Bactericidal activity against non-replicating Mycobacterium tuberculosis H37Rv Wayne model under hypoxic/oxygen depleted conditions assessed as log reduction after 4 days by serial dilution assay; assay type: functional
Summary of the method: (§1)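 Wayne hypoxia model. A mid-log 7H9 culture was diluted to about 10^5 cfu/mL, and 10 mL was sealed in 20 mL headspace vials. Vials were stirred slowly at 37 °C for 20–22 days, until methylene blue indicator (1.5 µg/mL) decolorized. Drug was then injected through the septum, and vials were incubated 4 more days at 37 °C. Tests were run in duplicate, with CFU counted on 7H10 agar plates.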

[4] = test system: Mycobacterium tuberculosis; test: Bactericidal activity against non-replicating Mycobacterium tuberculosis H37Rv Wayne model under hypoxic/oxygen depleted conditions assessed as log reduction at 50 ug/ml after 4 days by serial dilution assay; assay type: functional; summary of the method: as §1
[5] = test system: Mycobacterium tuberculosis H37Rv; test: Inhibition of Mycobacterium tuberculosis H37Rv ATP synthase assessed as reduction in total ATP content at 0.5 ug/ml after 18 hrs by bead-vortexing settling method
Summary of the method: (§2)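 H37Rv was declumped by bead-vortexing and settling, adjusted to McFarland 1, then diluted 100-fold. Portions of 1 mL in tubes with 0.5 mm glass beads were exposed to compound for 18 h at 37 °C. Samples were heated 8–10 min, chilled on ice, and bead-beater lysed. Cleared lysate ATP was measured by luciferase assay.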

[6] = test system: Mycobacterium tuberculosis; test: Bactericidal activity against non-replicating Mycobacterium tuberculosis H37Rv Wayne model under hypoxic/oxygen depleted conditions assessed as log reduction at 100 ug/ml after 4 days by serial dilution assay; assay type: functional; summary of the method: as §1
Mus musculus = organism: Mus musculus; test: Inhibition of Swiss mouse liver ATP synthase at 100 uM after 1 hr
Summary of the method: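 Liver mitochondria came from an overnight-fasted adult Swiss mouse, isolated by differential centrifugation in sucrose/Tris-MOPS/EGTA buffer pH 7.4 and assayed the same day. Mitochondria (100 µg) were stirred at room temperature with 100 µM compound in Tris/HCl, sucrose, 5 mM MgCl2 and 100 µM diadenosine pentaphosphate, pH 7.4. The reaction was started with 1 mM ADP, 20 mM Pi and 50 mM succinate, stopped after 1 h with EDTA-TCA, and ATP was read by luciferase.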

[7] = biological target: ATP synthase (Mycobacterium tuberculosis) (UniProt P9WPU9+P9WPU5+P9WPU7+P9WPV5+P9WPS1+P9WPV1+P9WPV7+P9WPV3); test: Inhibition of Mycobacterium tuberculosis H37Rv ATP synthase assessed as reduction in total ATP content at 100 uM after 18 hrs by bead-vortexing settling method; assay type: protein-complex assay; summary of the method: as §2
[8] = test system: Mycolicibacterium smegmatis; test: Inhibition of Mycobacterium smegmatis TMC 607 ATP synthase at 100 uM incubated for 10 mins prior to NADH addition measured after 1 hr by luminescence assay
Summary of the method: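 Inverted membrane vesicles from M. smegmatis were diluted to 100 µg protein/mL in 50 mM MOPS pH 7.5 with 10 mM MgCl2. Vesicles were preincubated with compound for 10 min at room temperature with stirring, then given 2.5 mM NADH for 1 min. The reaction was started with 1 mM ADP plus 10 mM potassium phosphate and run for 1 h. It was quenched with EDTA/TCA, and ATP was read by luciferase luminescence.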

[9] = test system: Mycobacterium tuberculosis; test: Antimycobacterial activity against Mycobacterium tuberculosis H37Rv infected in mouse chronic TB model assessed as survival rate at 490 umol/kg administered via esophageal cannula 6 times a week for 4 weeks relative to untreated control; assay type: functional; settings: 672 h
Summary of the method: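 Male Balb/C mice (8–10 weeks, 18–20 g), ten per group, were infected intravenously with 5 × 10^6 CFU H37Rv in 0.2 mL. Dosing by gavage began on day 1, six times weekly for 4 weeks, with the last dose on day 28. Survival was followed to day 30. Survivors were sacrificed on day 30, and lung and spleen homogenates were plated on 7H10/OADC at 37 °C for 4–6 weeks. Results were compared with an untreated infected group.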

For `CCN(CC)Cc1cc(N(c2cc(C)nc3cc(Cl)ccc23)S(=O)(=O)c2cc(Cl)ccc2Cl)ccc1O`, the pIC50 [1] was 5.87.

`CCN(CC)Cc1cc(N(c2cc(C)nc3cc(Cl)ccc23)S(=O)(=O)c2c(C(C)C)cc(C(C)C)cc2C(C)C)ccc1O` showed a pIC50 [1] of 5.48.

For `CCN(CC)Cc1cc(N(c2cc(C)nc3cc(Cl)ccc23)S(=O)(=O)c2cccc(C(F)(F)F)c2)ccc1O`, the pIC50 [1] was 5.87.

With `CCN(CC)Cc1cc(N(c2cc(C)nc3cc(Cl)ccc23)S(=O)(=O)c2cccc3ccccc23)ccc1O` the pIC50 [1] was 6.00 and the MIC [2] was 12.5 µg/mL (≈ 22.3 µM).

For `CCN(CC)Cc1cc(N(c2cc(C)nc3cc(Cl)ccc23)S(=O)(=O)c2ccc3ccccc3c2)ccc1O`, the pIC50 [1] was 6.04 and the MIC [2] was > 25 µg/mL.

`CCN(CC)Cc1cc(N(c2cc(C)nc3cc(Cl)ccc23)S(=O)(=O)c2ccc(Cl)s2)ccc1O` gave a pIC50 [1] of 6.44 and an MIC100 [2] of 6.25 µg/mL (≈ 11.4 µM).

For `Cc1ncc([N+](=O)[O-])n1CCO` [METRONIDAZOLE], the MIC100 [3] was “inactive”, the IC50 [1] was “Not Active” and the log10CFU/ml [4] was 1.16.

`CO[C@H]1/C=C/O[C@@]2(C)Oc3c(C)c(O)c4c(O)c(c(/C=N/N5CCN(C)CC5)c(O)c4c3C2=O)NC(=O)/C(C)=C\C=C\[C@H](C)[C@H](O)[C@@H](C)[C@@H](O)[C@@H](C)[C@H](OC(C)=O)[C@@H]1C` showed an inhibition [5] of 69.6%.

With `C(=NC1CCCCC1)=NC1CCCCC1` [DICYCLOHEXYLCARBODIIMIDE] the MIC100 [3] was “inactive”, the log10CFU/ml [6] was 4.68 and the inhibition (Mus musculus) was 83%. It also gave an inhibition [7] of 30% and an inhibition [8] of 99.5%.

With `CC[C@@H](CO)NCCN[C@@H](CC)CO` [ETHAMBUTOL] the survival at 490 µmol/kg [9] was 90%.

In the case of `CCN(CC)Cc1cc(N(c2cc(C)nc3cc(Cl)ccc23)S(=O)(=O)c2c(C)cc(C)cc2C)ccc1O`, the pIC50 [1] was 5.98.
